Most compounds without a hit are left out; they make up all but 2.3% or so of the library.
TRPC6 act = mouse TRPC6 channel activators, primary screen, cell-based, HEK293, membrane potential dye; Short transient receptor potential channel 6 (Mus musculus), Q61143; HEK293-TRPC6 membrane potential dye fluorescence; active compounds read high; B-score at 10 µM; 310,000 tested, 0.13% active; AID 2550, 2010;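 active = B-score of the integrated fluorescence ratio above library mean plus 3 SD, and starting fluorescence ratio within library mean plus 5 SD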;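 also: higher score means more depolarization so channel activation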
TRPC4 block = inhibitors of mouse TRPC4 channel, primary screen, Fluo4 calcium, HEK293 TRPC4beta/mu-opioid cells; Short transient receptor potential channel 4 (Mus musculus), Q9QUQ5; B-score at 10 µM; DAMGO-evoked Fluo4 calcium flux; active compounds read low; 300,000 tested, 0.39% active;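 active = B-score over 3 SD under the library average, no early fluorescence shift, positive overall ratio signal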
Target sequence (Q9QUQ5 whole entry, looked up): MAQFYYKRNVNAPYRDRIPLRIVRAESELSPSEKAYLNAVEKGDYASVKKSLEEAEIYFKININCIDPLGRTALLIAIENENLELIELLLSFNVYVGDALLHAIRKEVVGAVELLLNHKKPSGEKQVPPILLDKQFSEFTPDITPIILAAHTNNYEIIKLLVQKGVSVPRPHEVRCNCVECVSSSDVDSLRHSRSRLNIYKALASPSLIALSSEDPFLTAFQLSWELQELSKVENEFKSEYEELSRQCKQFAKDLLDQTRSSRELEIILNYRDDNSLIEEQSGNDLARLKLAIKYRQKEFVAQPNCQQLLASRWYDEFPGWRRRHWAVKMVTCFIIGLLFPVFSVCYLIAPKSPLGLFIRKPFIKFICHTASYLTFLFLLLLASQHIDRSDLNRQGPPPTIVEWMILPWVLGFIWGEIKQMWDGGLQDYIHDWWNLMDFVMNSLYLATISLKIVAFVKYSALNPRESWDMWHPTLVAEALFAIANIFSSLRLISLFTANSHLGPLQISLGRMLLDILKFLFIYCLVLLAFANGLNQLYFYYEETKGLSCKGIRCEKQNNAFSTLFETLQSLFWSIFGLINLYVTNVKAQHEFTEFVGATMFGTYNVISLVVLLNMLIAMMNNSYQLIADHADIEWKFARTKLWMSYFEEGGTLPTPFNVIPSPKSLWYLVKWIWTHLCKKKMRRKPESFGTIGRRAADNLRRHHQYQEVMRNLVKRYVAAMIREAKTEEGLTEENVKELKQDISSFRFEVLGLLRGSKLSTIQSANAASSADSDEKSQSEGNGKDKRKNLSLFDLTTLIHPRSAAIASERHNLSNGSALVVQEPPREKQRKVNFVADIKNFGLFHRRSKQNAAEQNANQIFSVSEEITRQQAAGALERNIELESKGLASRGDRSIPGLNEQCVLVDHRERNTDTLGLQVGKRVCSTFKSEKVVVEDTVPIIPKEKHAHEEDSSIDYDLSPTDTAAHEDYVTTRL
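Material: HEK293 cells with stable TRPC4beta plus mu-opioid receptor expression; probe or stimulus: DAMGO in two steps, submaximal then maximal; technique: Fluo4 calcium fluorescence by kinetic imaging, 5 s 1 Hz baseline; measure: integrated fluorescence ratio relative to baseline, converted to per-well B score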
TRPC4 act = activators of mouse TRPC4 channel, primary screen, Fluo4 calcium, HEK293 TRPC4beta/mu-opioid cells. Short transient receptor potential channel 4 (Mus musculus), Q9QUQ5. Fluo4 calcium fluorescence; active compounds read high. B-score at 10 µM. 310,000 tested, 0.49% active. AID 2237, 2010;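 active = B-score above 5 SD of library B-scores, and initial fluorescence ratio not above library mean plus 5 SD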;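 also: positive B-score marks a calcium rise read as TRPC4 activation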
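System: HEK293 cells stably co-expressing mouse TRPC4beta and mu-opioid receptor; Schedule: Fluo4 dye loading 45 min at room temperature, 110 s recording; Detection: Fluo4 fluorescence, kinetic; Evaluation: B-scored integrated calcium fluorescence ratio; Controls: buffer (low) and maximal DAMGO (high).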
TRPC6 inhibitor = mouse TRPC6 channel inhibitors, primary screen, cell-based, HEK293, membrane potential dye; ACh-evoked depolarization; active compounds read low; AID 2553, 2010; B-score at 10 µM; 310,000 tested, 1.1% active;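 active = B-score under library mean minus 3 SD, initial fluorescence not abnormally high, positive integrated signal ratio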;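 also: B-score derived from integrated fluorescence ratio over the kinetic read; more negative B-score means stronger inhibition of depolarization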
TRPC4 PAM = positive allosteric modulators of TRPC4, primary screen, cell-based, mouse TRPC4beta, HEK293 mu-opioid, Fluo-4 calcium; 310,000 tested, 0.42% active; Short transient receptor potential channel 4 (Mus musculus), Q9QUQ5; AID 2227, 2009; B-score at 10 µM; DAMGO EC20, Fluo-4 Ca2+ flux; active compounds read high;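 active = B-score of calcium response area above 5 SD of library B-scores, with initial fluorescence ratio within 5 SD of library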;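 also: B-score of integrated fluorescence ratio over time as area under calcium response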
HEK293 MPD ctr = parental HEK293 membrane potential modulation, confirmation, counter-screen for TRPC6 modulator project, cell-based | shares compounds with TRPC6 inhibitor | membrane potential dye fluorescence | membrane potential signal change, % at 10 µM | 2,400 tested, 51% active;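 active = membrane potential signal moves up or down beyond 5 SD from buffer-only wells, on both duplicate plates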
HEK293 MPD ctr 2 = second counter-screen for TRPC6 modulators: effect in parental HEK293 cells; shares compounds with TRPC6 inhibitor; membrane potential dye fluorescence; after compound, maximal acetylcholine stimulation; inhibition, % at 10 µM; 2,400 tested, 14% active; AID 488926;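 active = membrane potential signal drops by more than 5 SD from the mean control signal, in both duplicate plates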;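 also: plate controls were acetylcholine ECmax control wells for no effect and buffer only wells for full effect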
TRPC4/MOR mod = TRPC4 modulation by TRPC6 hit compounds, confirmation, selectivity assay for TRPC6 modulator project, cell-based, HEK293 TRPC4/mu-opioid, membrane potential dye, mouse; shares compounds with TRPC6 inhibitor; membrane potential fluorescence; percent change from control (negative = decrease, positive = increase), % at 10 µM; 2,400 tested, 69% active; AID 488927, 2010;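 active = membrane potential signal moved up or down beyond 5 SD of buffer control wells, in both duplicate plates, actives on both sides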;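 also: plate controls were assay buffer wells for no effect and DAMGO maximal-effect wells for full effect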
TRPC4/MOR inh 2 = second check of whether TRPC6 modulators also affect mouse TRPC4. shares compounds with TRPC6 inhibitor. inhibition, % at 10 µM. HEK293 TRPC4/mu-opioid, membrane potential dye fluorescence; stimulated with maximal-effect DAMGO. 2,400 tested, 55% active;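 active = drop in membrane potential signal beyond 5 SD of the control wells in both duplicate plates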;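 also: TRPC4 counter screen for TRPC6 hits run under conditions tuned for TRPC6 not TRPC4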
TRPC6 block conf = mouse TRPC6 channel inhibitors, confirmation, HEK293 cells, membrane potential dye, duplicate | shares compounds with TRPC6 inhibitor | ACh-evoked depolarization | inhibition, % at 10 µM | 3,300 tested, 43% active | AID 488960, 2010;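 active = fluorescence ratio falls more than 5 SD below the full-stimulation control mean, in both duplicate runs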;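 also: integrated fluorescence ratio of peak minus minimum over baseline after agonist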
TRPC6 act confirm = mouse TRPC6 channel activators, confirmation, HEK293 cells, membrane potential dye, duplicate | shares compounds with TRPC6 inhibitor | HEK293-TRPC6 membrane potential dye fluorescence, FDSS | activation, % at 10 µM | 2,800 tested, 11% active;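 active = ratio signal rise beyond 5 SD above unstimulated control wells' mean, seen in both duplicate runs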;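 also: plate controls were buffer EC0 wells for no effect and acetylcholine ECmax response for full effect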
* marks the source's active call; other numbers are inactive results; i = inactive; . = not tested or not shown.

SMILES	TRPC6 act	TRPC4 block	TRPC4 act	TRPC6 inhibitor	TRPC4 PAM	HEK293 MPD ctr	HEK293 MPD ctr 2	TRPC4/MOR mod	TRPC4/MOR inh 2	TRPC6 block conf	TRPC6 act confirm
CCOC(=O)c1c(CN2CCCCC2)n(C)c2cc(Br)c(O)c(CN(C)C)c12	i	i	i	-7.1*	i	-252%*	i	-52%*	58%*	45%*	i
CCOC(=O)C1CCN(c2cc(C)nc3ccc(OC)cc23)CC1	i	i	i	-8.9*	i	-236%*	85%*	-36%*	70%*	86%*	i
COc1ccc(N2CCN(C(=O)C(=O)c3c(C)[nH]c4ccccc34)CC2)cc1	i	i	i	i	i	.	.	.	.	.	.
O=[N+]([O-])c1cc(S(=O)(=O)N2CCCC2)ccc1SCCO	i	i	i	i	i	.	.	.	.	.	.
CCN1CCN(c2nc3c(C)cccn3c(=O)c2/C=C(\C#N)C(=O)NCCOC)CC1	i	i	i	-5.5*	i	-278%*	i	-52%*	i	i	i
Cc1ccc(S(=O)(=O)C/N=C(/NC(=S)N(c2ccccc2)c2ccccc2)c2ccccc2)cc1	i	i	i	i	i	.	.	.	.	.	.
COc1c(Cl)cc(Br)c(OC)c1C(=O)NC(=O)Nc1nc(C)cc(C)n1	i	i	i	i	i	.	.	.	.	.	.
C=CCn1c(/N=C/c2ccc(N(C)C)cc2)nc2ccccc21	22*	i	86*	-6.6*	10*	890%*	i	68%*	76%*	82%*	262%*
Cc1nc(Nc2ccncc2)c2oc3ccccc3c2n1	i	i	i	-6.4*	i	106%*	113%*	11%*	i	56%*	i
COC(=O)c1cc(S(=O)(=O)N2CCOCC2)ccc1Sc1ccccc1N	i	i	i	i	i	.	.	.	.	.	.
CCOC(=O)c1c[nH]c2c(C)ccc(Cl)c2c1=O	i	i	i	-7.6*	i	-303%*	i	-42%*	53%*	60%*	i
O=C(O)c1cc(NN=C2c3ccccc3-c3ccccc32)ccc1Cl	i	-8*	i	-5.4*	i	i	i	-12%*	59%*	61%*	.
CC(C)COc1ccc(Br)cc1CNC(C)(C)C	i	i	i	-8.8*	i	584%*	120%*	128%*	83%*	106%*	.
